We go through two compounds from ChEMBL document CHEMBL5252546, “Salutaxel, a Conjugate of Docetaxel and a Muramyl Dipeptide (MDP) Analogue, Acts as Multifunctional Prodrug That Inhibits Tumor Growth and Metastasis” (J Med Chem, 2018).

Broadly, the Tmax is the time at which the peak concentration occurs. Broadly, the MRT is a mean duration of stay, worked out from the concentration-time curve. What is called AUC(0-t) is the area under the concentration-time curve up to a stated or last time point. In general, half-life refers to the time in which the quantity being followed falls by half. A high value points to slow loss. A word on the MRT inf: it is the average time that molecules of a dose stay in the body. In general, AUC(0-inf) refers to the area under the concentration-time curve extrapolated to infinity. A low value points to low exposure. Broadly, the inhibition in vivo is the percentage by which the read-out fell short of the control. In general, clearance refers to a measure of how efficiently the substance is removed, as volume per time. Low values mean inefficient removal, high ones efficient removal. Usually Cmax stands for the maximum level reached in the sampled fluid or tissue.

The nature of data set [1]: Tmax in mouse tumor implanted with mouse 4T1 cells at 5.7 mg/kg,iv measured upto 72 hrs. The data set is classed as ADME, organism-based, Neoplasm.
In data set [2] the test system is 4T1. Nature of the data set: Antitumor activity against mouse 4T1 cells implanted in BALB/c mouse assessed as decrease in lung injury at 5.7 mg/kg,iv administrated once per week for 4 weeks in presence of compound 5b by H and E staining based assay. The data set is classed as functional, organism-based. Put shortly:
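BALB/c mice bearing orthotopic mammary fat pad 4T1 tumors, dosed iv weekly for 4 weeks with saline vehicle as control. Lung sections stained with hematoxylin and eosin and examined by light microscopy at 40× for metastasis, inflammatory infiltration and alveolar wall thickening.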

The test system of data set [3] is 4T1. Nature of the data set: Antitumor activity against mouse 4T1 cells implanted in BALB/c mouse assessed as decrease in tumor MMP9 expression level at 5.7 mg/kg,iv administrated once per week for 4 weeks in presence of MDA-205 by western blot assay. The data set is classed as functional, organism-based. Summed up:
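Tumour-bearing BALB/c mice (4T1 cells into mammary fat pad) given iv saline vehicle or test agents once weekly for 4 weeks. Tumours excised and probed by western blot for MMP9, MMP2 and NOD1, β-actin as loading control. Bands averaged over five mice per group; representative of two independent experiments.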
In general terms: A western blot detects proteins with antibodies after separation by electrophoresis.

A short description of data set [4]: MRT in mouse tumor implanted with mouse 4T1 cells at 5.7 mg/kg,iv measured upto 72 hrs. It counts as ADME, organism-based, Neoplasm.
Data set [5] in a line: Toxicity in BALB/c mouse injected with mouse 4T1 cells assessed as body weight loss at 5.7 mg/kg,iv in presence of compound 5b administrated once per week for 4 weeks. It counts as organism-based. Particulars: in vivo, 672 h.
Data set [6] in a line: AUC (0-t) in rat at 8 mg/kg,iv measured upto 24 hrs. Particulars: in vivo. The data set is classed as ADME, organism-based. Also noted: dose 8 mg/kg, time < 24 hrs, route iv. Put shortly:
(§1)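 Single iv dose: rats 2, 4 or 8 mg/kg by intravenous injection; Beagle dogs 1, 2 or 4 mg/kg by intravenous infusion. Plasma concentration–time data were analysed by sex and pooled. Reported parameters: Cmax, Tmax, AUC0−t, AUC0−∞, MRT0−∞, t1/2, CL, Vss, given as mean ± SD.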

Data set [7] in a line: AUC (0-t) in male rat at 2 mg/kg,iv measured upto 24 hrs. The data set is classed as ADME, organism-based. Also noted: time < 24 hrs, dose 2 mg/kg, route iv. Particulars: in vivo. Summed up:
as §1

Data set [8] is described as follows: Half life in mouse tumor implanted with mouse 4T1 cells at 10 mg/kg,iv measured upto 72 hrs. The data set is classed as ADME, organism-based, Neoplasm.
Data set [9] has as its system 4T1. Nature of the data set: Antitumor activity against mouse 4T1 cells implanted in BALB/c mouse assessed as decrease in serum S100A9 level at 20 mg/kg,iv administrated once per week for 4 weeks by ELISA. The data set is classed as functional, organism-based. Summed up:
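4T1 fat-pad model in BALB/c mice, iv 5–20 mg/kg once weekly for 4 weeks, with vehicle and naive groups; serum MMP9, TIMP-1, IL-6 and S100A9 measured by mouse ELISA kits.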

A short description of data set [10]: MRT (0 to infinity) in female Beagle dog at 4 mg/kg,iv measured upto 24 hrs. It counts as ADME, organism-based, Canis lupus familiaris. To be noted: in vivo.
Data set [11] can be described thus: Toxicity in HaM/ICR mouse assessed as effect on motor coordination at 5 to 20 mg/kg,iv. It counts as organism-based. To be noted: in vivo, dose 5-20 mg/kg.
Data set [12] is described as follows: Tmax in male Beagle dog at 2 mg/kg,iv measured upto 24 hrs. To be noted: in vivo. The data set is classed as ADME, organism-based, Canis lupus familiaris.
Data set [13] is described as follows: MRT (0 to infinity) in female Beagle dog at 1 mg/kg,iv measured upto 24 hrs. Particulars: in vivo. It counts as ADME, organism-based, Canis lupus familiaris.
Data set [14] is described as follows: Half life in male Beagle dog at 2 mg/kg,iv measured upto 24 hrs. It counts as ADME, organism-based, Canis lupus familiaris. To be noted: in vivo.
Data set [15] has as its system 4T1. Nature of the data set: Antitumor activity against mouse 4T1 cells implanted in BALB/c mouse assessed as decrease in MMP9 mRNA expression in lung at 20 mg/kg,iv administrated qd for 2 days by qRT-PCR analysis. To be noted: time 2.0 day. It counts as functional, organism-based. Summed up: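 Day 19 after 4T1 implantation, mice randomised into five groups; iv vehicle or 20 mg/kg plus ip C12-iE-DAP (50 μg/mouse) and MDP (100 μg/mouse) once daily for 2 days; killed after 48 h; lung mRNA for MMP8, MMP9, PROK2, S100A8, S100A9 and IL-1β by qPCR; mean ± SEM.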
(In qPCR the cycle at which signal appears reflects the starting amount.)

Data set [16] in a line: Drug distribution in rat liver at 4 mg/kg,iv measured by 0.25 hrs. The data set is classed as ADME, organism-based. Particulars: in vivo. Put shortly: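 Rats received 4 mg/kg iv. Parent drug and released docetaxel were assayed in tissues and plasma from the first sampling at 0.25 h to 24 h. The lower limit of quantitation was 200 ng/g.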
Data set [17] in a line: Prodrug conversion in mouse tumor implanted with mouse 4T1 cells assessed as AUC (0-t) of docetaxel at 4 mg/kg,iv measured upto 72 hrs. The data set is classed as ADME, organism-based, Neoplasm. To be noted: in vivo. Also noted: time < 72 hrs, dose 4 mg/kg, route iv.
For data set [18], the system named is 4T1. Nature of the data set: Antitumor activity against mouse 4T1 cells implanted in BALB/c mouse assessed as increase in lung NOD1 expression level at 5 to 20 mg/kg,iv administrated once per week for 4 weeks by western blot assay. To be noted: dose 5-20 mg/kg. The data set is classed as functional, organism-based. Put shortly: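 4T1 fat-pad model in BALB/c mice, iv once weekly for 4 weeks; MMP9, MMP2 and NOD1 in spleen, lung and tumour by western blot, β-actin loading control; bands averaged over five mice per group, representative of two independent experiments.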

Data set [19] in a line: AUC (0-infinity) in rat at 4 mg/kg,iv measured upto 24 hrs. Set-up: dose 4 mg/kg, time < 24 hrs, route iv. Particulars: in vivo. It counts as ADME, organism-based. Summed up: as §1
In data set [20] the test system is 4T1. Nature of the data set: Antitumor activity against mouse 4T1 cells xenografted with BALB/c mouse assessed as inhibition of tumor growth at 10 mg/kg,iv administrated once per week for 4 weeks. It counts as functional. To be noted: 4T1, 672 h. Summed up: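 4T1 cells injected into the mammary fat pad of BALB/c mice; iv saline vehicle or 5, 10 or 20 mg/kg once weekly for 4 weeks; body weight, tumour volume, tumour weight, lung metastatic nodule count and metastasis score recorded; n = 10, mean ± SEM, ANOVA and Student's t test.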

A short description of data set [21]: Clearance in male rat at 4 mg/kg,iv measured upto 24 hrs. It counts as ADME, organism-based. Particulars: in vivo. Put shortly: (§2)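 Rats were given a single iv injection at 2, 4 or 8 mg/kg. Plasma parent drug and released docetaxel were followed over time. Cmax, Tmax, AUC, MRT, t1/2, CL and Vss were reported for males, females and all animals combined.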
The target in the next data set is Cytochrome P450 2D6 (Homo sapiens, UniProt P10635). Nature of the data set: Inhibition of CYP2D6 in human liver microsomes using probe substrate at 0.1 to 100 uM in presence of NADPH. It counts as ADME, Microsome. Particulars: dose 0.1-100 µM. For orientation: Liver microsomes are a subcellular fraction often used to study metabolism.
Sequence of Cytochrome P450 2D6 (P10635 whole entry): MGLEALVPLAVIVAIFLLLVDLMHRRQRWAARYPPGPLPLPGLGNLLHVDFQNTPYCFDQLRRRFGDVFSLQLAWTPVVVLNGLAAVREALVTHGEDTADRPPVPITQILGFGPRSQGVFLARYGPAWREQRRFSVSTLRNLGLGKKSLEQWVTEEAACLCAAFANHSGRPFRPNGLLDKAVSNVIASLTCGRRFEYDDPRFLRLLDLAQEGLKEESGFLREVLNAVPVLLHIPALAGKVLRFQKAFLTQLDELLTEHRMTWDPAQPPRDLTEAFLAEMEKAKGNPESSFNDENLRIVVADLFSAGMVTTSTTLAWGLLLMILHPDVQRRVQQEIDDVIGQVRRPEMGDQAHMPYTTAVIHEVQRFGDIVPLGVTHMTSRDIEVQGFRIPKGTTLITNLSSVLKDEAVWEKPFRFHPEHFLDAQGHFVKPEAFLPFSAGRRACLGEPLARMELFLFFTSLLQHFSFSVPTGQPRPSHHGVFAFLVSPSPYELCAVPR
The nature of data set [22]: Volume of distribution at steady state in Beagle dog at 1 mg/kg,iv measured upto 24 hrs. Particulars: in vivo, read-out: Vdss. It counts as ADME, organism-based, Canis lupus familiaris.
The nature of data set [23]: Tmax in female rat at 2 mg/kg,iv measured upto 24 hrs. It counts as ADME, organism-based. Particulars: in vivo.
Data set [24] can be described thus: Toxicity in BALB/c mouse xenografted with mouse 4T1 cells assessed as decrease in body weight at 10 mg/kg,iv administrated with doxorubicin combination once per week for 4 weeks. The data set is classed as organism-based. To be noted: in vivo, 672 h.
Data set [25] is described as follows: Cmax in male rat at 4 mg/kg,iv measured upto 24 hrs. The data set is classed as ADME, organism-based. Set-up: time < 24 hrs, dose 4 mg/kg, route iv. To be noted: in vivo. Summed up:
as §2

Data set [26] can be described thus: AUC (0-infinity) in Beagle dog at 2 mg/kg,iv measured upto 24 hrs. The data set is classed as ADME, organism-based, Canis lupus familiaris. Set-up: dose 2 mg/kg, time < 24 hrs, route iv. Particulars: in vivo. Summed up:
as §1

A short description of data set [27]: MRT (0 to infinity) in male Beagle dog at 2 mg/kg,iv measured upto 24 hrs. The data set is classed as ADME, organism-based, Canis lupus familiaris. Particulars: in vivo.
Data set [28] is described as follows: Clearance in rat at 8 mg/kg,iv measured upto 24 hrs. The data set is classed as ADME, organism-based. Particulars: in vivo. Summed up:
as §2

A short description of data set [29]: Volume of distribution at steady state in female rat at 4 mg/kg,iv measured upto 24 hrs. The data set is classed as ADME, organism-based. Particulars: in vivo, read-out: Vdss.
Data set [30] in a line: Tmax in rat at 4 mg/kg,iv measured upto 24 hrs. It counts as ADME, organism-based. To be noted: in vivo.
Data set [31] in a line: Prodrug conversion in mouse tumor implanted with mouse 4T1 cells assessed as half life of docetaxel at 4 mg/kg,iv measured upto 72 hrs. The data set is classed as ADME, organism-based, Neoplasm. To be noted: in vivo.

The source made the active and inactive calls. No cut-off for these calls is given here.

On to `CC(=O)O[C@@]12CO[C@@H]1C[C@H](O)[C@@]1(C)C(=O)[C@H](O)C3=C(C)[C@@H](OC(=O)[C@H](O)[C@@H](NC(=O)OC(C)(C)C)c4ccccc4)C[C@@](O)([C@@H](OC(=O)c4ccccc4)[C@H]21)C3(C)C` [DOCETAXEL ANHYDROUS], for which the Tmax in [1] amounted to 30 min. Also, in the data set with 4T1 [2], the outcome was Active. Moreover, the outcome in the data set on 4T1 [3] was inactive. For the same compound, the MRT in data set [4] came to 73.3 h. Besides, in [5], the Activity result is recorded as “Non-Toxic”.
Consider `CC(=O)O[C@@]12CO[C@@H]1C[C@H](O)[C@@]1(C)C(=O)[C@H](O)C3=C(C)[C@@H](OC(=O)[C@H](OC(=O)CCC(=O)NCCCC[C@H](NC(=O)CC[C@@H](NC(=O)[C@H](C)NC(=O)/C=C/c4ccc(F)cc4Cl)C(N)=O)C(=O)O)[C@@H](NC(=O)OC(C)(C)C)c4ccccc4)C[C@@](O)([C@@H](OC(=O)c4ccccc4)[C@H]21)C3(C)C`, for which the AUC(0-t) at 24 h amounted to 45800 ng·h/mL in [6] and 6090 ng·h/mL in [7]. Further, the half-life was 93.6 min in [8] and 30.2 min in [14]. The result in the data set on 4T1 [9], with 4T1 [15] and with 4T1 [18] was Active. For the same compound, the MRT inf in [10] was 26 min; in data set [13] it was 18.4 min; in data set [27], 13.1 min. Also, the Activity entry in data set [11] is listed as “Non-Toxic”; in [24], “Toxic”. Also, the values for the Tmax in data set [12], in [23] and in [30] were 30 min, 4.98 min and 4.98 min, respectively. The Drug uptake entry in data set [16] was “Active”. In addition, in data set [17], the AUCt is 81 µmol·h/L. Further, the AUC(0-inf) in data set [19] worked out at 16900 ng·h/mL; in [26] it was 5950 ng·h/mL. In addition, in the data set with 4T1 [20], the inhibition in vivo at 10 mg/kg worked out at 37%. For the same compound, the figures for the clearance in [21] and in [28] were 3.28 mL/min/kg and 2.97 mL/min/kg, respectively. Also, on Cytochrome P450 2D6, the “inhibition (INH)” value is “Not Active”. The Vd in [22] came to 0.169 L/kg; in [29], 0.08 L/kg. For the same compound, the Cmax in [25] is 37900 ng/mL. Further, in [31], the t1/2 is 59 h.
